Source: PubChem (Sanford-Burnham Center for Chemical Genomics)
Mdm2-MdmX inh: inhibitors of human Mdm2-MdmX association, primary screen, cell-based, luminescence, split luciferase, SaOS-2, uHTS; Protein Mdm4 (Homo sapiens) + E3 ubiquitin-protein ligase Mdm2 (Homo sapiens), …; SaOS-2 split-luciferase Mdm2/MdmX complementation; inhibition, % at 8 µM; 3% of 330,000 active; AID 485346, 2010;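 active = inhibition of at least 50% at 8 µM in the primary screen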
Apaf-1 inh: inhibitors of human Apaf-1 apoptosome, primary screen, biochemical, DEVD-Rh110 fluorescence, uHTS | Apoptotic protease-activating factor 1 (Homo sapiens), O14727 | reconstituted apoptosome caspase-3 activity | inhibition, % at 20 µM | 0.71% of 330,000 active; active = inhibition of at least 40% at 20 µM;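 note: plate controls were DMSO wells for no effect and DEVD-CHO caspase inhibitor wells for full effect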
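Material: reconstituted apoptosome with Apaf-1, cytochrome c, caspase-9, procaspase-3, dATP. Technique: Rh110 fluorescence intensity. Buffer or medium: pH 7.5 Hepes buffer with CHAPS, BSA, DTT. Times: 30 min plus 50 min, RT.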
UBC13 polyUb: UBC13 polyubiquitin chain formation inhibitors, primary screen, biochemical, TR-FRET, uHTS; 0.47% of 330,000 active; AID 485273, 2010; inhibition, % at 20 µM; Ubiquitin-conjugating enzyme E2 N (Homo sapiens), P61088; in the data active = inhibition above about 45%, passing the limit was not always enough
Target sequence (P61088 whole entry, looked up): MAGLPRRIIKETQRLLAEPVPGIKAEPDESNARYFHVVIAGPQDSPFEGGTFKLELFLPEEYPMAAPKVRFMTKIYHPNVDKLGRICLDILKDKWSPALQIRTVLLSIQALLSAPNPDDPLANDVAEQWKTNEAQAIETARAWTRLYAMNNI
XBP1 UPR activ: activators of adaptive XBP1 UPR arm, primary screen, cell-based, CHO-XBP1 luciferase reporter, luminescence, uHTS; IRE1-XBP1 UPR activation; percent of tunicamycin response, DMSO as zero; 0.33% of 330,000 active; activation, % at 20 µM; AID 463104, 2010;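 active = versus positive control, 20 µM dose yields 30% or more activation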;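 note: 100% = tunicamycin at 10 µg/mL and 0% = DMSO only wells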
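Material: CHO-XBP1 cells stably carrying IRE1-XBP1-driven luciferase reporter / Amount: 1000 cells per well / Compound: 20 µM, 1% DMSO / Times: 6 h treatment, 37 °C / Detection: luciferase luminescence / Measure: % activation of reporter signal versus tunicamycin and DMSO controls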
UPR CHOP act: activators of apoptotic CHOP UPR arm, primary screen, cell-based, CHO-CHOP luciferase reporter, luminescence, uHTS; 0.34% of 330,000 active; UPR activation; percent of tunicamycin response over DMSO baseline; activation, % at 10 µM;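 active = at 10 µM dose, activation of 40% or more, normalized to positive control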;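 note: 100% = tunicamycin at 10 µg/mL and 0% = DMSO alone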
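System: CHO-CHOP luciferase reporter cell line; amount: 500 cells/well; buffer or medium: F12 medium containing 10% fetal bovine serum; incubation: 6 h compound exposure at 37 °C after overnight seeding; measured by: luciferase luminescence after 10 min with Steady-Glo reagent; evaluation: % reporter activation, DMSO baseline versus tunicamycin full activation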
Mdm2-MdmX conf: Mdm2-MdmX complex disruptors, retested hits, confirmation, luminescence, single concentration | Mdm2-MdmX binding, luminescent assay | 55% of 10,000 active | shares compounds with Mdm2-MdmX inh | inhibition, % at 8 µM; in the data active = inhibition above about 40%
Full FLuc ctr: full-length luciferase signal inhibition, confirmation, counter-screen for Mdm2/MdmX interaction inhibitor project, cell-based, single concentration, SaOS-2 | shares compounds with Mdm2-MdmX inh | SaOS-2 full-length luciferase counterscreen, luminescence | inhibition, % at 8 µM | 77% of 6,200 active;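 active = mean inhibition at 8 µM reaching about 37%, which flags the compound as non-specific, limit read from the data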;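 note: p53-null SaOS-2 cells with luciferase driven by a doxycycline-inducible promoter; compound on cells about two nights before reading with doxycycline added after day one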
The depositor's hits bear a star; . = no result shown. The list is not random: actives were taken first. Their share in the collection is about 4.1%.

SMILES	Mdm2-MdmX inh	Apaf-1 inh	UBC13 polyUb	XBP1 UPR activ	UPR CHOP act	Mdm2-MdmX conf	others
CC(NC(=O)CCc1ccccc1)c1cc2c(cc1Cl)OCCO2 (configuration not stated)	9.3	3.6	7.8	-1.5	-0.1	.
NNC(=O)c1[nH]c2ccc(Cl)cc2c1-c1ccccc1	53.1*	6.7	7.0	-3.9	1.6	20.9
CCC(C)NC(=O)CSc1nnc(-c2cc(-c3cccs3)nc3ccccc23)o1 (configuration not stated)	14.6	16.5	21.4	-6.7	-0.7	.
COc1cc(Cl)c(CN2CCCC(CO)(Cc3cccc(Cl)c3)C2)cc1OC (configuration not stated)	-5.9	5.8	14.1	-3.1	-0.5	.
O=C(Nc1nc(-c2ccc(-c3ccccc3)cc2)cs1)C1=COCCO1	65.1*	8.0	-1.9	0.9	1.5	56.5*	Full FLuc ctr=41.3*
C[C@H]1COC(=O)[C@H](Cc2ccc(F)cc2)CC/C=C/C[C@@H](CC(=O)N(CCO)Cc2ccccc2)C(=O)N1	17.3	10.3	-15.6	-2.3	-0.9	.
N#Cc1ccc(C23CC4(C2)[C@H](CN(CC2CCCCC2)[C@@H]4c2ccccc2)C3c2ccc(Cl)nc2)cc1 (some centres not stated)	-5.4	13.1	-6.9	-0.4	1.0	.
CCOc1ccc(Oc2c(/C=N/NC(N)=O)c(C)nn2-c2ccccc2)cc1	5.9	13.2	-24.0	9.9	-2.8	.
O=C(Nc1ccc(OC(F)(F)F)cc1)Nc1cccc([N+](=O)[O-])c1	94.7*	18.3	3.7	11.0	4.5	90.5*	Full FLuc ctr=35.8
CC1=CC(C)(C)Nc2ccc(OC(=O)CN3C(=O)c4ccccc4C3=O)cc21	96.6*	21.8	2.7	-4.4	9.5	26.0	Full FLuc ctr=12.6
O=C(COC(=O)Cc1ccsc1)Nc1ccc(Br)cc1F	8.1	7.0	11.7	-4.3	-2.2	.
Cc1ccc(Cn2c(C(CO)Nc3nc(-c4ccc(Cl)c([N+](=O)[O-])c4)cs3)nc3ccccc32)cc1 (configuration not stated)	64.5*	27.0	-5.2	4.0	-0.4	15.6
CCN1CCN(CCNC(=O)C2CCCN(Cc3nc(-c4cccc(Cl)c4)oc3C)C2)CC1 (configuration not stated)	62.9*	26.5	13.0	-2.0	-3.3	31.9
CCC(C)c1ccc2oc(-c3ccc(NC(=O)Cn4cnc5c(=O)n(C)c(=O)n(C)c54)cc3)nc2c1 (configuration not stated)	50.4*	4.8	8.3	24.9	22.3	61.2*	Full FLuc ctr=146.9*
CCCCN(CC)CCCNC(=S)Nc1ccc2nc(N3CCN(C)CC3)cc(C)c2c1	56.2*	-4.5	17.6	-0.8	1.3	20.6
O=C(CCC(=O)c1ccc(Oc2ccccc2)cc1)Nc1ccc(C(=O)O)cc1	31.1	0.1	4.4	-3.2	2.8	.
Cc1ccc(Nc2nc(-c3c(C)nc4ncccn34)cs2)cc1	74.0*	0.7	2.0	10.2	1.4	83.9*	Full FLuc ctr=72.5*
O=C(Nc1ccc([N+](=O)[O-])cc1Br)c1cc2ccccc2nc1Cl	84.6*	-20.6	5.8	2.2	1.0	12.6
COC(=O)[C@H](CC(C)C)NC(=O)NCCC1=CCCCC1	9.6	-6.3	-2.3	1.6	-0.7	.
Cc1ccc(S(=O)(=O)NCc2ccc(C(=O)NCCCN3CCC(Cc4ccccc4)CC3)cc2)cc1	75.1*	14.6	37.0	-6.2	-1.2	42.1*	Full FLuc ctr=43.3*
O=C(Nc1nc2cc3c(cc2s1)OCO3)C1=COCCO1	51.9*	11.0	-8.5	-9.5	-9.2	28.1
